Compound activity: PubChem BioAssay, several laboratories
In the library only some 7.6% were active in any assay of this set; here they are far more common.
Jurkat viability: cytotoxicity toward Jurkat cells; 1.2% of 56,000 active; inhibition, % at 4 µM; AID 463; Jurkat E6.1 viability, ATP luminescence, 48 h;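 active = inhibition above the mean inhibition of all tested compounds plus 3 SD, cut at about 28% in these data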
M1 antag: M1 muscarinic receptor (rat) antagonism; P08482; 3.4% of 64,000 active; AID 628; B-score at 10 µM; CHO-M1 cells, Fluo-4 calcium, ACh EC80 antagonist mode; stronger effect = lower value;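 active = calcium fluorescence response, raw or row-and-column corrected B-score, differing from the plate sample mean either way at a set confidence level, mostly lower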
Target sequence (P08482 whole entry, looked up): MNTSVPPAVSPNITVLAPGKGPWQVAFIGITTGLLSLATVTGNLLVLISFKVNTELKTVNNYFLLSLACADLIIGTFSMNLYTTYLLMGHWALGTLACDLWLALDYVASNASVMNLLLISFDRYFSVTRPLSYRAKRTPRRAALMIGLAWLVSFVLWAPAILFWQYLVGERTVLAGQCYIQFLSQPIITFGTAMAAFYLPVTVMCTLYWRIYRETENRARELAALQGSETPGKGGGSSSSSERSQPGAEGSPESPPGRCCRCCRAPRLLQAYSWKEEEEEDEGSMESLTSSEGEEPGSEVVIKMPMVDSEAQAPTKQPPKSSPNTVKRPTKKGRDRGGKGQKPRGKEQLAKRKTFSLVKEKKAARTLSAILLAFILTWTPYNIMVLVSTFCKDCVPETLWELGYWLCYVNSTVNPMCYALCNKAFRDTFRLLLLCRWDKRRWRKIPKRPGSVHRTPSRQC
DAT uptake mod: modulates human dopamine transporter uptake under cocaine; Q01959; LLC-PK1 hDAT cells, [14C]-dopamine uptake with cocaine IC80; actives deviate in either direction; B-score at 10 µM; 1.3% of 110,000 active;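 active = Z score or B-score, a plate-position-corrected score, falls beyond the plate's 99.7% confidence bounds, in either direction; inactive = both scores lie inside the 99.7% bounds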
M1 ag: activates the M1 muscarinic receptor. CHO-M1 cells, Fluo-4 calcium fluorescence, agonist mode; stronger effect = higher value. B-score at 10 µM. 3% of 64,000 active. AID 626;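 active = fluorescence rise, raw or as B-score row- and column-corrected plate score, outside the 99.7% band of its plate's samples, either direction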
HEK293 NFkB inh: lowers PMA/ionomycin-induced NF-kB signal in HEK293 cells. HEK-293 NF-kB luciferase reporter, luminescence. inhibition, % at 3 µM. 0.21% of 62,000 active. AID 465;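 active = inhibition above the mean of all tested compounds plus 3 SD, cut at about 40% in these data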
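Signal: luciferase luminescence; Material: HEK-293 cells with stable firefly luciferase reporter driven by four HIV NF-kB elements; Probe or stimulus: PMA with ionomycin; Replication: tested once; Times: 1 h compound pretreatment, then 16 h stimulation at 37 °C, 5% CO2; Benchmarks: DMSO and 10 µM reference inhibitor; Evaluation: per-plate % inhibition versus controls.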
D1 mod: D1 dopamine receptor (human) allosteric modulation | 5.9% of 58,000 active | B-score at 10 µM | AID 641 | HEK293 D1, CRE-luciferase, dopamine EC30 potentiation; actives deviate in either direction | P21728;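 active = luminescence count or its row- and column-corrected plate score outside the 99.7% band of the plate's sample wells, on either side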
D1 PAM confirm: confirmation of human D1 dopamine receptor allosteric modulators. 88% of 2,200 active. HEK293 D1 CRE-luciferase, dopamine EC30 potentiation; stronger effect = higher value. AID 642. shares compounds with D1 mod. luminescence at 10 µM;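 active = luminescence in either of two replicates above the same-plate mean plus 3 SD of the low-dose dopamine control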
D1 ag no DA: D1 (human) signaling in absence of dopamine. shares compounds with D1 mod. HEK293 D1 CRE-luciferase, luminescence, no dopamine; stronger effect = higher value. luminescence at 10 µM. 0.8% of 1,900 active; in the data active = luminescence above about 3900
Isoprot counter: isoproterenol response counter-screen activity for D1 modulators; shares compounds with D1 mod; HEK293 D1 CRE-luciferase, isoproterenol EC30 counter-screen; calls only at 10 µM; 63% of 2,200 active; AID 647;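 active = luminescence in either replicate above plate mean of wells with a partly effective reference agonist dose plus 3 SD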;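 also: isoproterenol raises cAMP through native beta-adrenoceptor Gs so signal bypasses D1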
A number is an active result; . = inactive; / = not tested or not shown; + = active, no number.

SMILES | Jurkat viability | M1 antag | DAT uptake mod | M1 ag | HEK293 NFkB inh | D1 mod | D1 PAM confirm | D1 ag no DA | Isoprot counter
Cc1ccc(S(=O)(=O)N2CCCN(S(=O)(=O)c3ccc4ccccc4c3)CC2)cc1 | / | / | . | / | / | / | / | / | /
O=C(CCn1nc(-c2ccc(Cl)cc2)c2ccccc2c1=O)NCCN1CCOCC1 | / | / | . | / | / | / | / | / | /
CC(C)n1c(-c2cccnc2)nc2cnccc21 | . | . | . | . | . | . | / | / | /
CN(C)c1oc(-c2ccccc2Cl)nc1C#N | . | . | / | . | . | 3.44 | 6136 | . | .
CC(=NCc1cccnc1)C1=C(O)c2ccccc2C1=O | . | . | . | . | . | 3 | 5700 | . | .
COc1ccc(-c2nc(N3CCOCC3)nc3n[nH]c(N)c23)cc1 | / | . | . | . | . | 5 | 12424 | / | +
COc1ccc(N/C=C2/CCCCC2=O)cc1 | . | . | . | . | . | 2.84 | . | . | .
CCOc1cccc(NC(=O)C2CCCN(S(=O)(=O)c3ccc(-n4cnnn4)cc3)C2)c1 (stereo not drawn) | . | . | . | . | . | . | / | / | /
CCC(C)[C@H](NC(=O)NC1CC1)C(=O)O (stereo partly drawn) | . | . | . | . | . | . | / | / | /
O=c1n(Cc2ccccc2)c2cc(Cl)cnc2n1Cc1ccccc1 | . | . | . | . | . | 8.08 | 9248 | . | .
CCC(=O)N1CCc2cc(S(=O)(=O)NCCC(=O)NC3CCCc4ccccc43)ccc21 (stereo not drawn) | . | . | . | . | . | 3.8 | 8544 | . | .
O=C(N/C(=C\c1cccs1)C(=O)N1CCCCCC1)c1ccccc1 | / | / | . | / | / | / | / | / | /
CC(C)C(NC(=O)C12CC3CC(CC(C3)C1)C2)C(=O)O (stereo not drawn) | . | . | . | . | . | . | / | / | /
CCOC(=O)c1c(NC(=O)CSc2nnc(-c3cccnc3)o2)sc(C(C)=O)c1C | . | . | . | . | . | 4.04 | 6332 | . | +
COc1ccc(-c2ccc(SCC(=O)Nc3cc(C)on3)nn2)cc1OC | . | . | . | . | . | 5.8 | 23296 | . | +
O=C(NCc1ccccn1)C1CCCN(S(=O)(=O)c2ccccc2)C1 (stereo not drawn) | . | . | . | . | . | . | / | / | /
Cc1nc(C)c(C(=O)Nc2ccccc2-c2ccccc2)o1 | . | . | . | . | . | . | / | / | /
Cc1noc(C)c1C(=O)N1CCN(Cc2ccccc2)CC1 | / | / | . | / | / | / | / | / | /
C=C1CCN(C(Cc2ccccc2)C(=O)OC)S(=O)(=O)c2ccc(F)cc21 (stereo not drawn) | / | / | . | / | / | / | / | / | /
c1cncc(-c2nc(N3CCCCCC3)c3ccccc3n2)c1 | . | . | / | . | . | 12 | 14412 | . | +
O=C(COC(=O)c1cncc(Br)c1)NC1CC1 | / | / | . | / | / | / | / | / | /
Cc1ccc(-n2nc(C)c(C3C(C#N)=C(N)OC4=C3C(=O)CCC4)c2Cl)cc1 (stereo not drawn) | . | . | / | . | . | . | / | / | /
CCCOC(=O)C1=C(C)NC2=C(C(=O)CCC2)C1c1cc(OC)ccc1OC (stereo not drawn) | . | . | . | . | . | . | / | / | /
O=C(CCCCn1c(=O)c2ccccc2n(CC(=O)NC2CCCC2)c1=O)NC1CCCC1 | . | . | . | . | . | 4.4 | . | . | .
Cn1c(/C=N/NC(=O)c2ccccc2)nc2ccccc21 | / | / | . | / | / | / | / | / | /
SMILES | Jurkat viability | M1 antag | DAT uptake mod | M1 ag | HEK293 NFkB inh | D1 mod | D1 PAM confirm | D1 ag no DA | Isoprot counter
O=C(c1cccn2c(=O)c3cc(Cl)ccc3nc12)N1CCN(Cc2ccc3c(c2)OCO3)CC1 | / | . | / | . | . | 3 | 6868 | . | .
c1ccc(-c2nnc3ccc(N4CCC5(CC4)OCCO5)nn23)cc1 | . | . | . | . | . | 21.4 | 16736 | . | +
CCOC(=O)c1c(C)[nH]c(C(=O)COC(=O)c2ccccn2)c1C | / | / | . | / | / | / | / | / | /
O=C(NCCCN1CCN(c2ccccc2F)CC1)C1CCN(S(=O)(=O)N2CCOCC2)CC1 | . | . | . | . | . | 14 | 15768 | 10072 | +
CCOc1cc(C2C(C(=O)OC)=C(C)N=C3SCCC(=O)N32)ccc1OC(C)=O (stereo not drawn) | . | . | . | . | . | 5.1 | 6516 | / | +
CCc1nc2ccccc2c(C(=O)OC2CCOC2=O)c1C (stereo not drawn) | . | . | . | . | . | 5.38 | 11292 | . | +
COc1ccc(NC(=O)c2cc3cc(OC)ccc3oc2=N)cc1 | . | . | . | . | . | . | / | / | /
Cn1c(SCC(=O)Nc2ccccc2)nc(O)cc1=O | . | . | . | . | . | . | / | / | /
O=C(c1ccco1)N1CCN(c2ncnc3c(-c4ccccc4)nsc23)CC1 | . | . | . | . | . | . | / | / | /
COc1ccc(C2CC(C(F)(F)F)n3ncc(C(=O)NCc4cccnc4)c3N2)cc1OC (stereo not drawn) | . | . | . | . | . | 9.8 | 18500 | . | +
Nc1nc(-c2cccs2)c(NC(=O)c2ccccc2)s1 | . | . | . | . | . | 6 | 14100 | . | +
CCOC(=O)N1CCC(Nc2c(Nc3ccc(C)c(C)c3)c(=O)c2=O)CC1 | . | . | . | . | . | . | / | / | /
CCOc1nc(NCCc2ccc(OC)c(OC)c2)nc(N2CCN(c3ccc(OC)cc3)CC2)n1 | / | / | . | / | / | / | / | / | /
Cc1ccnn2c(-c3ccccc3)c3c(=O)n(C)c(=O)n(C)c3c12 | . | . | . | . | . | 9.1 | 12160 | . | +
NC(=O)C1(N2CCCCC2)CCN(c2ccc3nnc(-c4ccccc4)n3n2)CC1 | . | . | . | . | . | 10.5 | 18940 | / | +
COC(=O)C(Cc1ccccc1)NS(=O)(=O)c1ccc(F)cc1Br (stereo not drawn) | / | / | . | / | / | / | / | / | /
COc1cc(-c2nnc(SCC(=O)Nc3ccc4c(c3)OCCO4)o2)cc(OC)c1OC | / | / | . | / | / | / | / | / | /
N#Cc1cc2ccccc2nc1SCC(=O)Nc1ccc(S(=O)(=O)N2CCCC2)cc1 | . | . | . | . | . | 2.53 | 9776 | . | .
Cc1cc(C)n2nc3nc(N4CCCC4)nc(-c4ccccc4)c3c2n1 | . | . | / | . | . | 4.8 | 7140 | . | +
COc1ccc(NC(=S)NC(NC(=O)c2cccc(C)c2)C(Cl)(Cl)Cl)c([N+](=O)[O-])c1 (stereo not drawn) | / | / | . | / | / | / | / | / | /
COc1cccc(C2CC(c3cccs3)Nc3ncnn32)c1 (stereo not drawn) | . | . | / | . | . | . | / | / | /
COc1ccc(-c2cc(C(F)(F)F)n3nc(C(=O)N4CCCCC4)cc3n2)cc1 | / | . | . | . | / | 5.7 | 8620 | . | .
COc1cccc(-c2nnc(SCC(=O)Nc3cc(C)on3)o2)c1 | . | / | . | / | . | 5.7 | 6316 | . | .
COc1ccc(-c2nc3c(n2O)CCCC3=O)cc1OC | . | . | . | . | . | / | / | / | /
Cc1ccc(S(=O)(=O)N2CCCSCC2)cc1 | . | . | . | . | . | . | / | / | /
COc1ccc(-c2noc(CN(C)S(=O)(=O)c3ccccc3)n2)cc1OC | . | . | . | . | . | . | / | / | /
COc1ccc(-c2nc(C#N)c(NCC3CCCO3)o2)cc1OC (stereo not drawn) | . | . | . | . | . | 3.82 | 8472 | . | +
